697 NFkB inh – inhibitors of the PMA/ionomycin-induced NF-kB reporter in 697 B cells; hit rate 0.33% among 330,000; AID 435022; 697 B-cell NF-kB luciferase reporter, 16 h; inhibition, % at 4 µM; in the data active means inhibition above about 35%
iPSC survival up – increases survival of single human iPS cells; hiPSC single-cell survival, ATPlite luminescence; 100% = ROCK inhibitor wells, 0% = DMSO; survival enhancement, % at 20 µM; hit rate 0.044% among 360,000; AID 602274; in the data active means survival enhancement above about 18%;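 further: cells exposed to compounds for 16 hours before the ATP read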
Gli-Sufu antag – blocks Gli-Sufu signaling in a luciferase reporter; inhibition, % at 5 µM; Sufu-KO-LIGHT fibroblasts, Gli luciferase reporter luminescence; hit rate 0.74% among 340,000;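 active means inhibition above about 55%, limit read from the data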;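 further: 0% = DMSO-treated cells and 100% = wells with medium but no cells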
Jurkat NFkB inh – lowers PMA/ionomycin-induced NF-kB signal in Jurkat cells; inhibition, % at 4 µM; PMA/ionomycin-induced NF-kB luciferase reporter, luminescence; hit rate 0.53% among 330,000; in the data active means inhibition above about 50%
H9c2 TAG inh – triacylglycerol accumulation inhibition | H9c2 cells, Nile Red lipid (TAG) fluorescence; cells loaded with 200 µM oleic acid | inhibition, % at 12.5 µM | hit rate 0.66% among 230,000 | AID 651582;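 active means pattern-corrected inhibition of lipid staining of at least 50% with the nuclear-stain viability signal not falling by more than 50%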;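 further: 0% = DMSO wells and 100% = triacsin C control wells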
Lipid droplet – hepatic lipid droplet formation modulation; AML12 mouse hepatocytes, oleate lipid droplets, BODIPY imaging; inhibition, % at 6.5 µM; hit rate 0.4% among 240,000; AID 1656;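 active means lipid droplet intensity inhibited by at least 50%, with more than 500 cells counted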
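Material – AML12 mouse liver cells · Also added – oleate loading, 100 µM · Compound dosing – 6.5 µM single-point dosing · Times – overnight treatment with compound plus oleate · Measured by – fluorescence imaging, 20x objective, two fields per well · Read-out – percent inhibition of filter-corrected integrated lipid droplet intensity per well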
Jurkat NFkB conf – inhibitors of the PMA/ionomycin-induced NF-kB reporter in Jurkat cells, retest. hit rate 27% among 2,700. inhibition, % at 4 µM. shares compounds with Jurkat NFkB inh. Jurkat NF-kB luciferase, 16 h;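 active means inhibition reaching about 45% at 4 µM in either replicate, limit read from the data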;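 further: plate controls were PMA/ionomycin stimulated DMSO wells for no effect and unstimulated DMSO wells for full effect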
Active calls of the source: *. Sampled rows, rich in hits. Any-hit rate of the full collection: about 1.8%.

What do the screens show for `CCc1cccc(NC(=O)c2cnn(-c3ccccc3)c2C)c1`?
697 NFkB inh: -170; iPSC survival up: 0; Gli-Sufu antag: -68; Jurkat NFkB inh: -147; Lipid droplet: 18

Results for O=[N+]([O-])c1ccc2nc(-c3ccc(Cl)cc3)n(OCc3ccccc3)c2c1 ?
697 NFkB inh: -241; iPSC survival up: -5; Gli-Sufu antag: -57; Jurkat NFkB inh: -199; Jurkat NFkB conf: -89

How did COc1cccc(CNC(=O)c2ccc(CS(=O)Cc3ccc(C)cc3)o2)c1 (stereo unspecified) do in these assays?
697 NFkB inh: -31; iPSC survival up: 0; Gli-Sufu antag: -4; Jurkat NFkB inh: 4; Lipid droplet: -60

How did Cc1cc2c(cc1C)C(c1ccccc1OC(C)C)CC(=O)N2 (stereo unspecified) do in these assays?
697 NFkB inh: -76; iPSC survival up: 0; Gli-Sufu antag: 2; Jurkat NFkB inh: 52*; Lipid droplet: -5; Jurkat NFkB conf: 36

How did CCCCOc1ccc(Br)cc1/C(C)=N/NC1=NCCN1 do in these assays?
697 NFkB inh: -42; iPSC survival up: -5; Gli-Sufu antag: -62; Jurkat NFkB inh: 76*; H9c2 TAG inh: 45; Lipid droplet: inconclusive; Jurkat NFkB conf: 53*

Results for COc1ccc(Br)cc1/C=C/C(=O)Nc1ccc(C)cc1 ?
697 NFkB inh: 29; iPSC survival up: 1; Gli-Sufu antag: 10; Jurkat NFkB inh: -15; Lipid droplet: -2

Results for COc1cccc(N2CCN(C(=O)c3ccc(CS(=O)c4ccc(C)cc4)o3)CC2)c1 (stereo unspecified) ?
697 NFkB inh: 20; iPSC survival up: 0; Gli-Sufu antag: 30; Jurkat NFkB inh: 53*; Lipid droplet: -181; Jurkat NFkB conf: 8

Results for O=C(COc1ccccc1Cl)Nc1ccc(Cl)cn1 ?
697 NFkB inh: -52; iPSC survival up: -2; Gli-Sufu antag: -112; Jurkat NFkB inh: -153; H9c2 TAG inh: -32; Jurkat NFkB conf: -99

How did Cc1ccc(NC(=O)CSc2nnc(C)c(=O)n2N)cc1 do in these assays?
697 NFkB inh: -1; iPSC survival up: 0; Gli-Sufu antag: 0; Jurkat NFkB inh: 12; H9c2 TAG inh: 18; Lipid droplet: 45

Results for O=C(Nc1ccc(Br)cc1)c1ccc2c(c1)OCO2 ?
697 NFkB inh: -238; iPSC survival up: 0; Gli-Sufu antag: -102; Jurkat NFkB inh: -151; H9c2 TAG inh: -3; Lipid droplet: 0; Jurkat NFkB conf: -123

What do the screens show for `CCOc1ccc(CCNC(=O)CN2C(=O)NC3(CCCCC3C)C2=O)cc1OCC` (stereo unspecified)?
697 NFkB inh: 2; iPSC survival up: 0; Gli-Sufu antag: -11; Jurkat NFkB inh: 14; H9c2 TAG inh: 39

How did COC(=O)c1ccc(-c2ccc(Cl)cc2)nc1C do in these assays?
697 NFkB inh: -181; iPSC survival up: 0; Gli-Sufu antag: -102; Jurkat NFkB inh: -172; Lipid droplet: -5; Jurkat NFkB conf: -95

How did CS(=O)(=O)N(CC(=O)Nc1ccccc1-c1ccccc1)c1ccc(F)cc1 do in these assays?
697 NFkB inh: 5; iPSC survival up: 0; Gli-Sufu antag: 4; Jurkat NFkB inh: -2; H9c2 TAG inh: -17; Lipid droplet: -10

Results for CCN(CC(=O)Nc1ccc(NC(C)=O)cc1)C(=O)/C=C/c1ccc(C)o1 ?
697 NFkB inh: 10; iPSC survival up: 0; Gli-Sufu antag: -3; Jurkat NFkB inh: 5; H9c2 TAG inh: 4

Results for COC(=O)c1sc(N)c(C(=O)OC)c1COC(=O)c1c(C)noc1C ?
697 NFkB inh: -11; iPSC survival up: 1; Gli-Sufu antag: -13; Jurkat NFkB inh: 68*; Jurkat NFkB conf: 21

Results for Cc1nc2ccc(NC(=O)c3ccc(Cl)s3)cc2s1 ?
697 NFkB inh: -191; iPSC survival up: -3; Gli-Sufu antag: -80; Jurkat NFkB inh: -174; H9c2 TAG inh: -30; Jurkat NFkB conf: -79

Results for CC(C)Oc1cccc(C(=O)Nc2nnc([C@H]3C[C@H](O)[C@@H](CO)O3)s2)c1 ?
iPSC survival up: 0; H9c2 TAG inh: -7

What do the screens show for `COc1ccc(S(=O)(=O)Nc2ccc(S(=O)(=O)NCC3CCCO3)cc2)cc1` (stereo unspecified)?
697 NFkB inh: 19; iPSC survival up: 0; Gli-Sufu antag: 11; Jurkat NFkB inh: 9; Lipid droplet: 8

What do the screens show for `COc1ccc(C(=O)/C=C2/c3ccccc3CC(C)(C)N2C)cc1`?
697 NFkB inh: -48; iPSC survival up: -3; Gli-Sufu antag: 34; Jurkat NFkB inh: 61*; Jurkat NFkB conf: -9

Results for O=C(N/N=C\c1cccc(Cl)c1)c1n[nH]c2c1CCCC2 ?
697 NFkB inh: -192; iPSC survival up: -3; Gli-Sufu antag: -80; Jurkat NFkB inh: -152; H9c2 TAG inh: 7; Lipid droplet: 28; Jurkat NFkB conf: -63

How did COc1ccc(-c2nc(CS(=O)CC(=O)NCCc3ccc(OC)c(OC)c3)c(C)o2)cc1 (stereo unspecified) do in these assays?
697 NFkB inh: -14; iPSC survival up: 0; Gli-Sufu antag: -17; Jurkat NFkB inh: -9; Lipid droplet: -2

How did CCN(CC(=O)NCc1ccc(F)cc1)C(=O)/C=C/c1ccc(OC)c(S(=O)(=O)NC(C)C)c1 do in these assays?
697 NFkB inh: 6; iPSC survival up: 0; Gli-Sufu antag: -5; Jurkat NFkB inh: 51*; Lipid droplet: -141; Jurkat NFkB conf: 46

Results for N#CCC(CNc1ncc(C(F)(F)F)cc1Cl)OC(=O)c1cccc(C(F)(F)F)c1 (stereo unspecified) ?
697 NFkB inh: 5; iPSC survival up: 0; Gli-Sufu antag: 21; Jurkat NFkB inh: 60*; Lipid droplet: -2; Jurkat NFkB conf: 9

What do the screens show for `Cc1ccc(S(=O)(=O)N2CCCCC2CCNC(=O)C(=O)NCc2cccnc2)cc1` (stereo unspecified)?
697 NFkB inh: 6; iPSC survival up: 0; Gli-Sufu antag: 4; Jurkat NFkB inh: 62*; H9c2 TAG inh: 12; Jurkat NFkB conf: 17

How did COc1cccc(C2CC(=O)Nc3cc(OC)c(OC)cc32)c1 (stereo unspecified) do in these assays?
697 NFkB inh: -6; iPSC survival up: -1; Gli-Sufu antag: 2; Jurkat NFkB inh: 12; Lipid droplet: 0

What do the screens show for `Cc1ccc(C)c(NC(=S)NC23CN4CN(CN(C4)C2)C3)c1`?
697 NFkB inh: -22; iPSC survival up: 0; Gli-Sufu antag: -2; Jurkat NFkB inh: 4; H9c2 TAG inh: -22; Lipid droplet: -8

Results for OCCC1CN(Cc2ccncc2)CCN1C1CCCC1 (stereo unspecified) ?
697 NFkB inh: 2; iPSC survival up: -2; Gli-Sufu antag: -10; Jurkat NFkB inh: -2; H9c2 TAG inh: 0; Lipid droplet: 11

Results for O=C(COc1ccc(Cl)cc1)NNC(=O)c1cccnc1 ?
697 NFkB inh: 10; iPSC survival up: 2; Gli-Sufu antag: -8; Jurkat NFkB inh: 8; H9c2 TAG inh: 10; Lipid droplet: 8
